This note sets out measurements from ChEMBL document CHEMBL1143876, “Synthesis, analgesic, anti-inflammatory, and antimicrobial activity of some novel pyrimido[4,5-b]quinolin-4-ones” (2008).

In test [1] the test system is Rattus norvegicus. The experiment in a line: Antiinflammatory activity against carrageenan-induced paw edema in Sprague-Dawley rat at 10 mg/kg, po after 3 hrs. Format: functional. The procedure, abridged: (§1)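 Adult male rats, 150–180 g, six per group. Oral dose 1 h before 0.1 ml 1% carrageenin sc into the left hind footpad: test agents 15 mg/kg as suspension, indomethacin 10 mg/kg; vehicle 10% Tween 80. Paw volume by plethysmometer before injection, then hourly for 4 h. Edema % = (Vt−Vc)/Vc; inhibition % = (Ec−Et)/Ec. Potency taken relative to indomethacin. Means ± SE.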
(In general: In the carrageenan paw model, swelling and tenderness develop within hours.)

The subject of test [2] is Rattus norvegicus. Put plainly: Antiinflammatory activity against carrageenan-induced paw edema in Sprague-Dawley rat at 10 mg/kg, po after 1 hr. It counts as functional. The procedure, abridged:
as §1

The test system of test [3] is Rattus norvegicus. Put plainly: Antiinflammatory activity against carrageenan-induced paw edema in Sprague-Dawley rat at 10 mg/kg, po after 4 hrs. It counts as functional. In short, it runs like this: as §1
The test system of test [4] is Rattus norvegicus. Put plainly: Antiinflammatory activity against carrageenan-induced paw edema in Sprague-Dawley rat at 10 mg/kg, po after 2 hrs. Format: functional. In short, it runs like this:
as §1

The subject of test [5] is Pseudomonas aeruginosa. Put plainly: Antimicrobial activity against Pseudomonas aeruginosa at 50 ug/disk after 24 to 28 hrs. Format: functional. To be noted: read-out: IZ. The procedure, abridged: (§2)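 Agar disk diffusion: 5 mm paper disks loaded with 50 µg/disk in DMSO. Inhibition zones read after 24–28 h at 37 °C for bacteria, or 5 days at 28 °C for clinical Candida isolates grown on Sabouraud dextrose agar. Zone graded 6–10 mm slight, 11–15 mm moderate, >15 mm high. Reference disks: nalidixic acid 30 µg, nystatin 100 U.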

The subject of test [6] is Klebsiella pneumoniae. The experiment in a line: Antimicrobial activity against Klebsiella pneumoniae at 50 ug/disk after 24 to 28 hrs. To be noted: read-out: IZ. Format: functional. In short, it runs like this:
as §2

Test [7] deals with Rattus norvegicus. Put plainly: Antiinflammatory activity against carrageenan-induced paw edema in Sprague-Dawley rat at 15 mg/kg, po after 3 hrs. It counts as functional. The procedure, abridged:
as §1

For test [8], the system named is Mus musculus. Put plainly: Analgesic activity in Swiss albino mouse assessed as reaction time at 15 mg/kg, po after 90 mins by hot plate test. It counts as functional. In short, it runs like this: (§3)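 Mice of both sexes, 25–30 g, on a hot plate at 53 ± 0.5 °C; reaction time taken to hind-paw lick or jump, 60 s cut-off. Baseline read before dosing. Oral dosing in 10% v/v Tween 80 in water: test agents 15 mg/kg, acetylsalicylic acid 100 mg/kg. Re-read at 15, 30, 60 and 90 min; means ± SE.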

The test system of test [9] is Rattus norvegicus. The experiment in a line: Antiinflammatory activity against carrageenan-induced paw edema in Sprague-Dawley rat at 15 mg/kg, po relative to indomethacin after 4 hrs. It counts as functional. In short, it runs like this: as §1
In test [10] the test system is Mus musculus. Put plainly: Analgesic activity in Swiss albino mouse assessed as reaction time at 15 mg/kg, po after 60 mins by hot plate test. It counts as functional. In short, it runs like this:
as §3
(In hot-plate and tail-flick tests a longer latency is read as antinociception.)

Test [11] concerns Klebsiella pneumoniae. The experiment in a line: Antimicrobial activity against Klebsiella pneumoniae. Format: functional. The procedure, abridged: (§4)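 MIC found by disk diffusion using disks carrying varying amounts of compound per disk, in DMSO. Incubated 24–28 h at 37 °C for bacteria and 5 days at 28 °C for Candida. MIC given in µg/disk.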
The test system of test [12] is Rattus norvegicus. The experiment in a line: Antiinflammatory activity against carrageenan-induced paw edema in Sprague-Dawley rat at 15 mg/kg, po relative to indomethacin after 3 hrs. It counts as functional. The procedure, abridged: as §1
For test [13], the system named is Mus musculus. The experiment in a line: Analgesic activity against acetic acid-induced abdominal constriction in Swiss albino mouse at 15 mg/kg, po after 20 mins by writhing test relative to acetylsalicylic acid. It counts as functional, Abdomen. The procedure, abridged: (§5)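 Mice of both sexes, 25–30 g, dosed orally in 10% v/v Tween 80 in water. Test agents were given at 15 mg/kg and acetylsalicylic acid at 100 mg/kg. 30 min later, 0.7% acetic acid (10 ml/kg) ip. Writhes counted over 20 min; six per group. % protection = (control mean − treated mean)/control mean ×100; means ± SE.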
For orientation: In writhing tests, fewer writhes than in controls are read as antinociception.

The test system of test [14] is Rattus norvegicus. The experiment in a line: Antiinflammatory activity against carrageenan-induced paw edema in Sprague-Dawley rat at 15 mg/kg, po after 4 hrs. It counts as functional. The procedure, abridged:
as §1

The test system of test [15] is Rattus norvegicus. The experiment in a line: Antiinflammatory activity against carrageenan-induced paw edema in Sprague-Dawley rat at 15 mg/kg, po after 1 hr. It counts as functional. The procedure, abridged:
as §1

Test [16] relates to Rattus norvegicus. The experiment in a line: Antiinflammatory activity against carrageenan-induced paw edema in Sprague-Dawley rat at 15 mg/kg, po relative to indomethacin after 2 hrs. It counts as functional. The procedure, abridged: as §1
The test system of test [17] is Rattus norvegicus. Put plainly: Antiinflammatory activity against carrageenan-induced paw edema in Sprague-Dawley rat at 15 mg/kg, po after 2 hrs. It counts as functional. In short, it runs like this: as §1
The next test deals with Nakaseomyces glabratus. The experiment in a line: Antimicrobial activity against Candida glabrata at 50 ug/disk after 5 days. The conditions noted are these: 120 h, read-out: IZ. Format: functional. The procedure, abridged: as §2
For test [18], the system named is Staphylococcus aureus. Put plainly: Antimicrobial activity against Staphylococcus aureus. It counts as functional. In short, it runs like this:
as §4

Test [19] has as its system Mus musculus. The experiment in a line: Analgesic activity in Swiss albino mouse assessed as reaction time at 15 mg/kg, po after 30 mins by hot plate test. Format: functional. In short, it runs like this:
as §3

Test [20] concerns Mus musculus. Put plainly: Analgesic activity against acetic acid-induced abdominal constriction in Swiss albino mouse at 15 mg/kg, po after 20 mins by writhing test. Format: functional, Abdomen. In short, it runs like this:
as §5

The test system of test [21] is Staphylococcus aureus. The experiment in a line: Antimicrobial activity against Staphylococcus aureus at 50 ug/disk after 24 to 28 hrs. Format: functional. The conditions noted are these: read-out: IZ. In short, it runs like this:
as §2

In test [22] the test system is Rattus norvegicus. Put plainly: Antiinflammatory activity against carrageenan-induced paw edema in Sprague-Dawley rat at 15 mg/kg, po relative to indomethacin after 1 hr. It counts as functional. In short, it runs like this:
as §1

The subject of test [23] is Candida albicans. The experiment in a line: Antimicrobial activity against Candida albicans. Format: functional. The procedure, abridged:
as §4

Test [24] concerns Candida albicans. The experiment in a line: Antimicrobial activity against Candida albicans at 50 ug/disk after 5 days. Format: functional. To be noted: 120 h, read-out: IZ. In short, it runs like this: as §2
Test [25] concerns Escherichia coli. Put plainly: Antimicrobial activity against Escherichia coli. Format: functional. In short, it runs like this:
as §4

Test [26] has as its system Escherichia coli. The experiment in a line: Antimicrobial activity against Escherichia coli at 50 ug/disk after 24 to 28 hrs. Format: functional. The conditions noted are these: read-out: IZ. The procedure, abridged:
as §2

In test [27] the test system is Pseudomonas aeruginosa. Put plainly: Antimicrobial activity against Pseudomonas aeruginosa. It counts as functional. The procedure, abridged:
as §4

For test [28], the system named is Mus musculus. Put plainly: Analgesic activity in Swiss albino mouse assessed as reaction time at 100 mg/kg, po after 30 mins by hot plate test. Format: functional. In short, it runs like this: as §3
In test [29] the test system is Mus musculus. Put plainly: Analgesic activity against acetic acid-induced abdominal constriction in Swiss albino mouse at 100 mg/kg, po after 20 mins by writhing test. It counts as functional, Abdomen. The procedure, abridged: as §5
In test [30] the test system is Mus musculus. Put plainly: Analgesic activity in Swiss albino mouse assessed as reaction time at 100 mg/kg, po after 60 mins by hot plate test. It counts as functional. The procedure, abridged: as §3
The test system of test [31] is Mus musculus. The experiment in a line: Analgesic activity in Swiss albino mouse assessed as reaction time at 100 mg/kg, po after 90 mins by hot plate test. Format: functional. The procedure, abridged: as §3

Broadly, the inhibition in vivo is the drop in the measured response relative to a control, in per cent. On to `COc1ccc2c(c1)c(CC(=O)O)c(C)n2C(=O)c1ccc(Cl)cc1` [INDOMETHACIN], for which the inhibition in vivo at 10 mg/kg turned out to be 42.6% in the test on Rattus norvegicus [1], 56.9% in the test with Rattus norvegicus [2], 46.4% in the test with Rattus norvegicus [3] and 58.2% in the test on Rattus norvegicus [4].
`CC(=O)NNc1nc2nc3c(c(-c4ccccc4)c2c(=O)[nH]1)CCCC3`: the zone of inhibition at 50 µg/disc was 22 mm in the test with Pseudomonas aeruginosa [5]; 18 mm in the test on Klebsiella pneumoniae [6]; 16 mm with Nakaseomyces glabratus; 19 mm in the test on Staphylococcus aureus [21]; 17 mm with Candida albicans [24]; 20 mm in the test with Escherichia coli [26]. For the same molecule, the inhibition in vivo at 15 mg/kg with Rattus norvegicus [7] is 23.9%; in the test on Rattus norvegicus [9], 46.9%; in the test with Rattus norvegicus [12] it was 55.9%; with Rattus norvegicus [14], 21.8%; in the test with Rattus norvegicus [15], 25.9%; with Rattus norvegicus [16] it was 39.2%. Further, the results for the inhibition in vivo at 15 mg/kg in the test with Rattus norvegicus [17] and in the test on Rattus norvegicus [22] were 22.8% and 45.5%, respectively. The results for the Time in the test with Mus musculus [8], with Mus musculus [10] and with Mus musculus [19] were 9.22 s, 8.06 s and 8.62 s, respectively. Moreover, the MIC against Klebsiella pneumoniae [11] was 20 µg; with Staphylococcus aureus [18] it was 20 µg; against Candida albicans [23] it was 50 µg; against Escherichia coli [25], 20 µg; against Pseudomonas aeruginosa [27] it was 20 µg. In addition, the values for the Activity in the test on Mus musculus [13] and with Mus musculus [20] were 116.83% and 60.4%, respectively.
On to `CC(=O)Oc1ccccc1C(=O)O` [ASPIRIN], for which the Time was determined as 10.03 s in the test on Mus musculus [28], 11.39 s in the test with Mus musculus [30] and 13.15 s with Mus musculus [31]. Moreover, the Activity in the test on Mus musculus [29] came to 51.7%.
